The record followed here is ChEMBL document CHEMBL3758120, “Synthesis and Mechanism Studies of 1,3-Benzoazolyl Substituted Pyrrolo[2,3-b]pyrazine Derivatives as Nonintercalative Topoisomerase II Catalytic Inhibitors” (J Med Chem, 2016).

Calls of active or inactive are those of the source. The rule behind the calls is not given here.

Assay [1] is described as follows: Antiproliferative activity against human HL60 cells after 48 hrs by MTT assay. Conditions: HL-60, 48 h. The assay is classed as functional, cell-based. Put shortly: (§1)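 Cells seeded at 5000 per well and left overnight, then exposed to increasing concentrations (0-50 μM) for 48 h. […] HL-60/MX2 is a mitoxantrone-selected HL-60 derivative with reduced Topo IIα/β.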
Background: Tetrazolium dyes change colour on reduction, which living cells bring about.

The test system of another assay is HeLa. The assay is described as follows: Antiproliferative activity against human HeLa cells after 48 hrs by MTT assay. The assay is classed as functional, cell-based. Summed up:
as §1

For a further assay, the system named is A549. The assay is described as follows: Antiproliferative activity against human A549 cells after 48 hrs by MTT assay. The assay is classed as functional, cell-based. Conditions: A549, 48 h. Put shortly: as §1
Assay [2] can be described thus: Antiproliferative activity against human HL60/MX2 cells after 48 hrs by MTT assay. The class given is functional, cell-based. Particulars: HL60/MX2, 48 h. Put shortly: as §1
For the next assay, the system named is HEK293. The assay is described as follows: Cytotoxicity against HEK293 cells after 48 hrs by MTT assay. The class given is cell-based. Conditions: Homo sapiens, HEK293, 48 h.
Assay [3] has as its target T1, DNA topoisomerase 1 (Homo sapiens) (UniProt P11387).
T1 sequence (whole entry): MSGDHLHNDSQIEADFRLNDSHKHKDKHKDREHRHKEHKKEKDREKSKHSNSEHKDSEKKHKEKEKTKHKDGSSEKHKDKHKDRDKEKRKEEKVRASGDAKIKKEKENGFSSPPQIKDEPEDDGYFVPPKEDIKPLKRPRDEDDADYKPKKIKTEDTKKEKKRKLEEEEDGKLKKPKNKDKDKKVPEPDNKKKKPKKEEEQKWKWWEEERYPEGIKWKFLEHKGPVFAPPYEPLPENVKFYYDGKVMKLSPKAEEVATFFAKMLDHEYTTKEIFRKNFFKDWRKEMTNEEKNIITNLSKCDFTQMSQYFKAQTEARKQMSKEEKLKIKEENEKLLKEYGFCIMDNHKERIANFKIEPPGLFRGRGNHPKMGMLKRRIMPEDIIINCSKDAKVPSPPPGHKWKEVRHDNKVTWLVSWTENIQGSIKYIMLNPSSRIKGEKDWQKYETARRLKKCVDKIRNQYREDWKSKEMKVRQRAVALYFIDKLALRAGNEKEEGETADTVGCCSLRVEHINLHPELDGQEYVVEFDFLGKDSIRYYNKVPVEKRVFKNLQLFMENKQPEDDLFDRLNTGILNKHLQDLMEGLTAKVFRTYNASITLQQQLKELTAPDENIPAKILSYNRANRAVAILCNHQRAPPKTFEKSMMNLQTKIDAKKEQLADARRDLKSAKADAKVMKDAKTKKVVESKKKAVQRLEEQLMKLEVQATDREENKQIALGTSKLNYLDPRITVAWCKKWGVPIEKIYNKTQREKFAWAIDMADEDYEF
The assay is described as follows: Inhibition of recombinant human topoisomerase 1-mediated relaxation of supercoiled pBR322 DNA at 50 uM incubated for 30 mins by agarose gel electrophoresis. Put shortly:
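Supercoiled pBR322 relaxed by Topo I with compound, incubated 30 min at 37 °C, stopped with 1% SDS dye, run on 1% agarose 1 h at 90 V in TAE, stained and imaged under UV; camptothecin as reference.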

The target in assay [4] is DNA topoisomerase 2-alpha (Homo sapiens, UniProt P11388). The assay is described as follows: Inhibition of purified human topoisomerase 2-mediated relaxation of supercoiled pBR322 DNA at 50 uM incubated for 30 mins by agarose gel electrophoresis. Summed up:
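Reactions contained 0.2 μg supercoiled pBR322 in 50 mM Tris-HCl pH 8.0, 150 mM NaCl, 10 mM MgCl2, 0.5 mM DTT, 30 μg/ml BSA, normally 2 mM ATP (1, 2 or 4 mM in ATP-competition runs). Started with 1 U human Topo II, 30 min at 37 °C, stopped with sarcosyl buffer, run on 1% agarose 1.5 h at 75 V, gel-stained and imaged under UV.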

A short description of assay [5]: Antiproliferative activity against human MDA-MB-201 cells after 48 hrs by MTT assay. The assay is classed as functional, cell-based. Summed up:
as §1

Another assay relates to Raji. The assay is described as follows: Antiproliferative activity against human Raji cells after 48 hrs by MTT assay. The class given is functional, cell-based. Put shortly: as §1
The next assay concerns K562. The assay is described as follows: Antiproliferative activity against human K562 cells after 48 hrs by MTT assay. The class given is functional, cell-based. Conditions: K562, 48 h. Summed up: as §1
A further assay has as its system HL-60. The assay is described as follows: Resistance index, ratio of IC50 for human HL60/MX2 cells to IC50 for HL60 cells. The class given is functional. Summed up: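 Resistance index calculated as MTT-derived IC50 (48 h exposure, 0-50 μM, A570 readout) in HL-60/MX2 divided by IC50 in parental HL-60.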

Chain of DNA topoisomerase 2-alpha (P11388 whole entry): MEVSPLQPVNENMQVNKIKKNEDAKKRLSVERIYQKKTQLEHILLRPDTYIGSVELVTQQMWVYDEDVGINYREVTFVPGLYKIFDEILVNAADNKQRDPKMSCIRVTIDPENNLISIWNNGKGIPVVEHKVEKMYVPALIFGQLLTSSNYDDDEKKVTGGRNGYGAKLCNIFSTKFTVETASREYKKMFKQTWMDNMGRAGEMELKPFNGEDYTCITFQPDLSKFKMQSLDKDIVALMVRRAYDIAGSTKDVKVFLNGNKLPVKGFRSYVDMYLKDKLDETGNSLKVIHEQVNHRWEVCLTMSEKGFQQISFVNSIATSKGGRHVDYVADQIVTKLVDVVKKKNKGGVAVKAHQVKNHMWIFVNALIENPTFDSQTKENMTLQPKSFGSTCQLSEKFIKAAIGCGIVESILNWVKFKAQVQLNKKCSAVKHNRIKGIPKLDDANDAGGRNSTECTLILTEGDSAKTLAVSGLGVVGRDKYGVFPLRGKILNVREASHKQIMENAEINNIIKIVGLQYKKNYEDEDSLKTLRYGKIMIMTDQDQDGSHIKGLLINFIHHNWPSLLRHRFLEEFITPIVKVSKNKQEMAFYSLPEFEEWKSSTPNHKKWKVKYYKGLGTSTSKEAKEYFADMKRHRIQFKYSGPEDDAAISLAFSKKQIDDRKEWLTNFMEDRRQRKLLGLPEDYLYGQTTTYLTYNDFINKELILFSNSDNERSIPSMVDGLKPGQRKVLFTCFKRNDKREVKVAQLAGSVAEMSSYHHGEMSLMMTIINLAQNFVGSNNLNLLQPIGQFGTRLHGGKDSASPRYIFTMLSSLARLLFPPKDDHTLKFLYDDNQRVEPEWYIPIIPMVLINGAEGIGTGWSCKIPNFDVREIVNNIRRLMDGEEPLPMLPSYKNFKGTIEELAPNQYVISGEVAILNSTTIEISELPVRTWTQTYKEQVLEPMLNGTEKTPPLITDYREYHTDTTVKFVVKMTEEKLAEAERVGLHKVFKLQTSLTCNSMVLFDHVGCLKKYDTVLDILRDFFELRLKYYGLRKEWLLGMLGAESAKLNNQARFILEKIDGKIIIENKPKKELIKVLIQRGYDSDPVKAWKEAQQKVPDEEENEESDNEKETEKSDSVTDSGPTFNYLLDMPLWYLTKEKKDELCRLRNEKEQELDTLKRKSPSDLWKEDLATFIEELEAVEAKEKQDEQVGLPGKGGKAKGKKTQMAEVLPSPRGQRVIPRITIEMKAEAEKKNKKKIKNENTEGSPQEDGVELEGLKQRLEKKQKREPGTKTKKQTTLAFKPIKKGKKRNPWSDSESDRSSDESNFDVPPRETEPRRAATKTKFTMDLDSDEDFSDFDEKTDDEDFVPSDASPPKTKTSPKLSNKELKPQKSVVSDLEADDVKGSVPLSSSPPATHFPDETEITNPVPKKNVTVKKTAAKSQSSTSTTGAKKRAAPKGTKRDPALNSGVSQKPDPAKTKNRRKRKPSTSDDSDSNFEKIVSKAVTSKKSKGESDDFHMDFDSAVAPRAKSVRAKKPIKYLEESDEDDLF

As a reminder, the IC50 is the concentration needed to halve the response being measured. Regarding `CN(C)CCCCCn1c(N)c(-c2nc3ccccc3[nH]2)c2nc(C#N)c(C#N)nc21`, the figures for the concentration for half-maximal inhibition (IC50) (in assay [1]; with HeLa) were 3.42 µM and 10.8 µM, respectively.
On to `N#Cc1nc2c(-c3nc4ccccc4[nH]3)c(N)n(CCCN3CCOCC3)c2nc1C#N`, for which the IC50 with A549 is > 50 µM; in [1], > 50 µM; in assay [2], 5.57 µM; in the assay with HEK293 it was > 50 µM; in [5], > 50 µM; with Raji it was 14.4 µM. Also, the IC50 was 7.72 µM in the assay with K562 and > 50 µM in the assay on HeLa. The inhibition entry in [3] and in assay [4] was “inactive” throughout.
Turning to `N#Cc1nc2c(-c3nc4ccccc4[nH]3)c(N)n(CCCO)c2nc1C#N`, the IC50 (with A549; in assay [1]; in assay [2]; with HEK293; in assay [5]; with Raji) was > 50 µM each time. Moreover, the IC50 in the assay on K562 and in the assay with HeLa was > 50 µM throughout. In addition, the inhibition result in [3] and in assay [4] was “inactive” each time.
Turning to `N#Cc1nc2c(-c3nc4ccccc4[nH]3)c(N)n(CCO)c2nc1C#N`, the IC50 was > 50 µM in the assay on A549; > 50 µM in assay [1]; > 50 µM in [2]; > 50 µM in the assay on HEK293; > 50 µM in assay [5]; 5.52 µM in the assay with Raji. The IC50 with K562 and in the assay on HeLa was > 50 µM in each case. Further, the inhibition entry in assay [3] and in assay [4] was “inactive” throughout.
With `CN(C)CCCCn1c(N)c(-c2nc3cc(Cl)ccc3[nH]2)c2nc(C#N)c(C#N)nc21`, the half-maximal inhibitory concentration (IC50) in the assay on A549 amounted to 12.1 µM; in assay [1], 1.48 µM; in [2] it was 0.58 µM; in the assay with HEK293, 4.73 µM; in [5] it was 3.28 µM; in the assay with Raji, 0.95 µM. The IC50 in the assay on K562 is 1.93 µM; in the assay with HeLa, 3.12 µM. The “Ratio IC50” value in the assay with HL-60 is on record as 0.4. Further, the inhibition result in assay [4] is “Active”.
On to `CCN(CC)CCCn1c(N)c(-c2nc3cc(Cl)ccc3[nH]2)c2nc(C#N)c(C#N)nc21`, for which the IC50 in the assay on A549 is > 50 µM; in assay [1] it was 3.47 µM; in [2], 2.46 µM; in the assay with HEK293 it was 8.42 µM; in assay [5], 23.2 µM; with Raji, 1.62 µM. The IC50 in the assay with K562 was determined as 4.83 µM; in the assay with HeLa, 24.4 µM. Also, in the assay with HL-60, the “Ratio IC50” value was 0.7. Moreover, the inhibition result in [4] is “Active”.
Turning to `N#Cc1nc2c(-c3nc4ccccc4[nH]3)c(N)n(CCc3cc4ccccc4[nH]3)c2nc1C#N`, the IC50 (in the assay on A549; in assay [1]; in assay [2]; in the assay on HEK293; in assay [5]; in the assay on Raji) was > 50 µM throughout. Also, the IC50 with K562 and with HeLa was > 50 µM throughout. The inhibition result in assay [3] and in [4] was “inactive” throughout.
For `CN(C)CCn1c(N)c(-c2nc3cc(Cl)ccc3[nH]2)c2nc(C#N)c(C#N)nc21`, the IC50 was > 50 µM with A549; > 50 µM in assay [1]; > 50 µM in assay [2]; > 50 µM with HEK293; > 50 µM in [5]; 11.8 µM in the assay on Raji. Also, the IC50 in the assay with K562 is 11.3 µM; with HeLa, > 50 µM. The inhibition result in assay [4] is “inactive”.
With `CCN(CC)CCCCn1c(N)c(-c2nc3cc(Cl)ccc3[nH]2)c2nc(C#N)c(C#N)nc21`, the half-inhibitory concentration (IC50) was determined as 2.27 µM in the assay with A549; 0.82 µM in [1]; 1.77 µM in assay [2]; 3.86 µM in the assay with HEK293; 2.84 µM in assay [5]; 0.72 µM in the assay on Raji. Also, the IC50 turned out to be 1.27 µM in the assay with K562 and 3.64 µM in the assay on HeLa. Also, in the assay with HL-60, the “Ratio IC50” value is on record as 2.2. The inhibition result in assay [4] is “Active”.
Take `N#Cc1nc2c(-c3nc4ccccc4[nH]3)c(N)n(CCN3CCOCC3)c2nc1C#N`: the IC50 in the assay on A549 is > 50 µM; in assay [1], 9.04 µM; in assay [2], > 50 µM; in the assay on HEK293, 22.3 µM; in [5], > 50 µM; with Raji, 2.88 µM. In addition, the IC50 in the assay with K562 and in the assay on HeLa was > 50 µM throughout. Besides, the inhibition entry in [3] and in [4] was “inactive” throughout.
Take `CN(C)CCCCn1c(N)c(C#N)c2nc(C#N)c(C#N)nc21`: the IC50 in assay [1] was 12.9 µM; with HeLa, > 50 µM. In [4], the inhibition result was “inactive”.
As to `N#Cc1nc2c(-c3nc4ccccc4[nH]3)c(N)n(CCc3ccccc3)c2nc1C#N`, the IC50 in the assay with A549 is > 50 µM; in [1], > 50 µM; in [2], > 50 µM; with HEK293 it was > 50 µM; in assay [5], > 50 µM; in the assay on Raji, 15.4 µM. The IC50 in the assay with K562 and with HeLa was > 50 µM in each case. The inhibition entry in [4] was “inactive”.
Regarding `N#Cc1nc2c(-c3nc4ccccc4[nH]3)c(N)n(CCCNc3ccccc3)c2nc1C#N`, the results for the IC50 (in [1]; in the assay with HeLa) were 6.92 µM and 26.3 µM, respectively.
For `CN(C)CCCn1c(N)c(-c2nc3cc(Cl)ccc3[nH]2)c2nc(C#N)c(C#N)nc21`, the IC50 in the assay with A549 is > 50 µM; in assay [1] it was 2.93 µM; in assay [2] it was 5.31 µM; in the assay with HEK293, 11.7 µM; in assay [5] it was 28.1 µM; in the assay on Raji it was 3.11 µM. Besides, the IC50 in the assay on K562 came out at 10.7 µM; in the assay on HeLa it was 16.5 µM. The “Ratio IC50” value in the assay on HL-60 came out at 1.8. Further, the inhibition entry in assay [4] is “Active”.
In the case of `CN(C)CCn1c(N)c(-c2nc3ccccc3n2C)c2nc(C#N)c(C#N)nc21`, the IC50 was > 50 µM with A549; > 50 µM in assay [1]; 4.68 µM in [2]; > 50 µM in the assay with HEK293; > 50 µM in assay [5]; 46.5 µM with Raji. Further, the IC50 in the assay on K562 and in the assay on HeLa was > 50 µM in each case. In assay [4], the inhibition result is “inactive”.
On to `CCN(CC)CCn1c(N)c(-c2nc3ccccc3n2C)c2nc(C#N)c(C#N)nc21`, for which the IC50 in the assay with A549 is > 50 µM; in assay [1] it was 8.8 µM; in assay [2], 3.25 µM; in the assay with HEK293, 25.4 µM; in assay [5], > 50 µM; with Raji it was 2.08 µM. Also, the IC50 in the assay with K562 and in the assay with HeLa was > 50 µM each time. Further, the “Ratio IC50” value in the assay with HL-60 is on record as 0.4. Further, the inhibition result in [4] was “inactive”.
For the molecule `N#Cc1nc2c(-c3nc4ccccc4o3)c(N)n(CCCN3CCCCC3)c2nc1C#N`, the half-maximal inhibitory concentration (IC50) with A549 came out at 8.67 µM; in [1], 3.82 µM; in assay [2], 5.45 µM; with HEK293, 19.2 µM; in assay [5], 32.2 µM; in the assay with Raji it was 3.19 µM. Moreover, the IC50 in the assay on K562 is > 50 µM; in the assay on HeLa, 12.2 µM. In the assay on HL-60, the “Ratio IC50” value worked out at 1.4. Besides, the inhibition result in [4] was “inactive”.
Turning to `CCN(CC)CCn1c(N)c(-c2nc3cc(Cl)ccc3[nH]2)c2nc(C#N)c(C#N)nc21`, the concentration for half-maximal inhibition (IC50) in the assay with A549 is > 50 µM; in assay [1], > 50 µM; in assay [2], 9.29 µM; in the assay with HEK293, > 50 µM; in assay [5], > 50 µM; with Raji, 31.5 µM. Further, the IC50 in the assay on K562 and in the assay with HeLa was > 50 µM throughout. The inhibition result in assay [4] is “inactive”.
